miR122 inh – miR-122 Renilla sensor signal increase in Huh7, primary screen, miR-122 inhibitor project, cell-based, single point, plate reader; Huh7 miR-122 Renilla luciferase sensor, 48 h; neutral wells = 0, positive control = 100; activation (reporter increase), % at 12.5 µM; 340,000 compounds, 0.3% hits; AID 602342, 2012;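 active = mean replicate activation score at least 90 and every replicate individually at or above 90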;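 note: higher luciferase means less miR-122 activity so hits act as miR-122 inhibitors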
FGF22 binding – binders of human FGF22 protein, primary screen, FGF22 synaptogenesis inhibitor project, biophysical, thermal shift, single point; Fibroblast growth factor 22 (Homo sapiens), Q9HCT0; recombinant FGF22 thermal shift, SYPRO orange fluorescence; percent of sucrose octasulfate shift, DMSO zero; activity (Tm shift, normalised), % at 9.99 µM; 340,000 compounds, 1.5% hits; AID 651658, 2012;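 active = mean Tm shift, scaled 0 neutral to 100 positive control, at about 1.3% or above, every replicate too, limit read from the data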
SIRT5 inh – SIRT5 desuccinylase inhibitors, primary screen, biochemical, fluorescence imaging, single point, set 5 | inhibition, % at 15 µM | Purified SirT5, succinyl-peptide AMC, trypsin-coupled fluorescence | AID 652115, 2013 | 330,000 compounds, 1.1% hits | NAD-dependent protein deacylase sirtuin-5, mitochondrial (Homo sapiens), Q9NXA8; in the data active = inhibition above about 15%
S100A4 inh HTS – inhibitors of S100A4-myosin IIA peptide binding, primary screen, biochemical, fluorescence polarization, TAMRA-MyoIIA peptide; 360,000 compounds, 0.14% hits; Protein S100-A4 (Homo sapiens), P26447; inhibition, % at 10.7 µM;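 active = mean inhibition of at least 70% across replicates, with every replicate also reaching that level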
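Test system: S100A4 monomer protein. Medium: HEPES buffer with Ca2+, pH 7.2. Reagent: fluorescent myosin IIA peptide, 5 nM. Compound dosing: single-point compound testing. Timing: 5 min between mix addition and reading. Benchmarks: DMSO neutral and TFP positive wells.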
E-selectin induc – E-selectin induction in HUVECs, primary screen, imaging, HUVEC, immunofluorescence imaging, single point; 260,000 compounds, 0.37% hits; activation, % at 7.58 µM; normalized: neutral wells 0, TNF-alpha wells 100; P16581; AID 686992, 2013;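 active = mean E-selectin-positive cell signal at least 10% of the positive control, reached in at least 60% of replicates, without over 20% cell loss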
Target sequence (P16581 whole entry, looked up): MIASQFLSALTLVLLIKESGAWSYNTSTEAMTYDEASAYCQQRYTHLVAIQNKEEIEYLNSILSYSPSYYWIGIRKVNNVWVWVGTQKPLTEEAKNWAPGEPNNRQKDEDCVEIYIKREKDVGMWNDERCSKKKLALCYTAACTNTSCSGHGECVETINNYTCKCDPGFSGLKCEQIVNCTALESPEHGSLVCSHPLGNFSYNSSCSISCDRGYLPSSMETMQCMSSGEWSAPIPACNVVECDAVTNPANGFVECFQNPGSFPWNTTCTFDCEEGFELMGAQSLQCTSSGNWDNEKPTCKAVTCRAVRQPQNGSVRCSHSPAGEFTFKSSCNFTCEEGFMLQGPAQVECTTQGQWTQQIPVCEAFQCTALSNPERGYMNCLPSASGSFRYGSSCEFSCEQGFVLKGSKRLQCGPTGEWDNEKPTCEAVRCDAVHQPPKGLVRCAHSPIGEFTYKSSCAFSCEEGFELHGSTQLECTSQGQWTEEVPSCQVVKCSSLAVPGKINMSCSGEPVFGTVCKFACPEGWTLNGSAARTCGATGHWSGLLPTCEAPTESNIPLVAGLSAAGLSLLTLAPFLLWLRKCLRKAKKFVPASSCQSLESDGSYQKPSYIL
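Assay system: HUVEC, human umbilical vein endothelial cells / Amount: 3,000 HUVEC/well / Controls: TNF-alpha positive control, DMSO neutral control / Compound dosing: single concentration / Medium: EGM-2 over gelatin coat / Evaluation: percent E-selectin-positive cells / Signal: immunofluorescence imaging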
* marks the source's active call; other numbers are inactive results; u = inconclusive; x = no result given; ! = not active in a repeat; [ ] = another dose, or the depositor's remark. The list is not random: actives were taken first. Their share in the collection is about 2.5%.

SMILES | miR122 inh | FGF22 binding | SIRT5 inh | S100A4 inh HTS | E-selectin induc
COc1ccc(C[C@@H]2CCn3cc(nn3)COC[C@@H](C(C)C)NC2=O)cc1 | x | 0 | 5 | u | 0
Cc1ccc(C(=O)OCC(=O)NCCNC(=O)COC(=O)c2ccc(C)o2)o1 | 1 | 0 | -2 | -1 | x
CCOc1ccc(C(C)C)cc1S(=O)(=O)n1ccnc1C | 45 | 0 | 17* | 6 | -2
Cc1ccc(SCc2cc(=O)n3[nH]c(C)nc3n2)cc1 | -5 | x | x | x | x
O=C(c1ccc2c(c1)OCO2)N1CC(=O)N2[C@H](C1)[C@@H](c1ccc(C#CCC3CCCC3)cc1)[C@@H]2CO | x | -1 | 18* | 12 | -1
CN(C)CC(=O)N1[C@H](CO)[C@@H](c2ccccc2)C12CN(C(=O)C1CCCC1)C2 | x | x | 19* | 14 | 0
C[C@H](CO)N1C[C@H](C)[C@H](CN(C)S(=O)(=O)c2ccc(F)cc2)Oc2ccc(NC(=O)CCCCCC(=O)Nc3ccccc3N)cc2C1=O | x | 0 | x | 20 | -6
CNC(=O)NC(=O)C(C)OC(=O)c1ccc(Cl)c(S(=O)(=O)Nc2ccc(F)cc2)c1 (stereo not given) | 215* | 0 | -3 | 1 | 0
O=C(C[C@H]1CC[C@H](NC(=O)Nc2cc(F)ccc2F)[C@@H](CO)O1)NCc1ccc2c(c1)OCO2 | 9[16.7 µM] | 0 | 2 | 0 | 0
O=C(N=Nc1c(O)[nH]c2ccc([N+](=O)[O-])cc12)c1cc(-c2ccccc2Cl)nc2ccccc12 | x | 0 | 23* | -13 | 9
O=C1O[C@H](c2ccccc2)[C@H](c2ccccc2)N2[C@H]1[C@@H](C(=O)N1CCCCCCC1)[C@]1(C(=O)Nc3ccc(C#CC4=CCCCC4)cc31)[C@H]2c1ccccc1OCCO | x | 0 | 8 | -34 | x
S=C1NCCOCCOCCOCCOCCNC(=S)N2CCOCCOCCN1CCOCC2 | -2 | 0 | -3 | 0 | -2
O=C(C1CCOCC1)N1C[C@@H]2[C@H](c3ccccc31)[C@@H](CO)N2C(=O)Nc1cccc(F)c1 | 10[16.7 µM] | 0 | 0 | -14 | 0
Cc1cc(C)nc(N2CCC(C(=O)NCCc3ccc(Cl)cc3)CC2)n1 | -7 | 0 | 15* | 15 | 0
C[C@H](CO)N1C[C@H](C)[C@@H](CN(C)C(=O)C2CCCCC2)Oc2ncc(C#CC(C)(C)O)cc2C1=O | -7[16.7 µM] | x | x | x | 0
O=C(O)c1cccc(NC(=O)c2cn(-c3ccccc3)nc2-c2cccc(Br)c2)c1 | x | 0 | 16* | -5 | x
CN(C)C(/C=C/Nc1ccc(O)cc1)=C(C#N)C#N | x | 44* | 1 | 5 | 0
C[C@H](CO)N1C[C@H](C)[C@H](CN(C)C(=O)c2ccc3c(c2)OCO3)Oc2cc(/C=C/c3ccccc3)ccc2S1(=O)=O | 0[16.7 µM] | 0 | 29* | 0 | 0
O=[N+]([O-])c1ccc(/C([O-])=C(/C(=S)Nc2ccccc2F)[n+]2ccccc2)cc1 | 24 | 0 | -4 | 2 | 0
CCN1CCN(C(=O)CSc2cc(=O)n(C)c3ccccc23)CC1 | -7 | 0 | 1 | 0 | x
CCCN1CCN(C(=O)c2ccc3nc(CC)c(CC)nc3c2)CC1 | x | 0 | 20* | 6 | 0
O=S(Cc1ccc(Br)cc1)Cc1nnc(SCc2ccc(Br)cc2)n1-c1ccccc1 (stereo not given) | x | 0 | 2 | 5 | 0
Fc1ccc(F)c(C2=NNC(=NCC3CCCO3)SC2)c1 (stereo not given) | x | 43* | 1 | -4 | -1
C[C@H](CO)N1C[C@H](C)[C@H](CN(C)C(=O)Nc2ccc(F)cc2)Oc2c(NC(=O)Nc3cccc4ccccc34)cccc2C1=O | -17[16.7 µM] | 0 | 2 | -7 | 0
Cc1cc(C)c(C)c(S(=O)(=O)NC(C(=O)O)C(C)C)c1C (stereo not given) | -9 | 43* | 2 | -6 | x
SMILES | miR122 inh | FGF22 binding | SIRT5 inh | S100A4 inh HTS | E-selectin induc
CC1CCN(S(=O)(=O)N2CCC(C(=O)N3CCC(N(C)CC4CCCO4)CC3)CC2)CC1 (stereo not given) | -1 | 0 | 18* | -1 | x
COCC(=O)N(C)C[C@H]1Oc2cc(C#CC3CCCC3)ccc2S(=O)(=O)N([C@@H](C)CO)C[C@H]1C | -15[16.7 µM] | x | x | x | 0
Cc1noc(C)c1NC(=O)N[C@@H]1C=C[C@@H](CC(=O)N2CCCCC2)O[C@H]1CO | x | 0 | -3 | -3 | 0
CC(C)NC(=O)Nc1ccc2c(c1)C(=O)N([C@@H](C)CO)C[C@@H](C)[C@@H](CN(C)C(=O)NC(C)C)OCCCC[C@H](C)O2 | 8[16.7 µM] | -1 | -2 | -7 | x
O=C(Nc1ccc(C(F)(F)F)cc1)N1C[C@@H]2N[C@H](C1)C2c1ccc(-c2ccccc2)cc1 (stereo not given in full) | x | x | 21*! | 10 | 0
C[C@H](CO)N1C[C@H](C)[C@H](CN(C)Cc2ccc(F)cc2)Oc2cc(C#CC3CC3)ccc2S1(=O)=O | 7[16.7 µM] | 0 | 14 | -3 | 1
C[C@@H]1CN([C@@H](C)CO)C(=O)Cc2cc(NC(=O)Nc3ccc(C(F)(F)F)cc3)ccc2O[C@H]1CN(C)Cc1ccc2c(c1)OCO2 | -5[16.7 µM] | 3.7* | 0 | 3 | 0
Cc1ccc(CN2CC(=O)N3[C@@H](CO)[C@H](c4ccc(-c5ccccc5F)cc4)[C@@H]3C2)cc1 | x | x | 15* | -11 | 0
C[C@@H]1CCCCO[C@@H](CN(C)C(=O)Nc2cccc3ccccc23)[C@H](C)CN([C@@H](C)CO)C(=O)c2cc(NC(=O)c3ccccc3)ccc2O1 | -5[16.7 µM] | 0 | 17* | 2 | x
N#C[C@H]1[C@H](c2ccccc2C2=CCCCC2)[C@H](CO)N1C(=O)C1CCOCC1 | x | 0 | 17* | -9 | 0
C[C@@H]1CN([C@H](C)CO)C(=O)c2cc(NC(=O)c3ccccc3)ccc2O[C@@H](C)CCCCO[C@@H]1CN(C)C(=O)Nc1cccc2ccccc12 | -7[16.7 µM] | -1 | 9 | -31 | x
S=C(Nc1ccc(Nc2ccccc2)cc1)Nc1ccccn1 | -10 | 43* | 1 | -2 | x
CCC(=O)N1CC(=O)N2[C@@H](CO)[C@@H](c3ccc(C#Cc4cccc(OC)c4)cc3)[C@@H]2C1 | x | x | 0 | 10 | 0
COc1ccc2c3c(n(C)c2c1)[C@@H](CO)N(Cc1ccncc1)CC31CCN(C(=O)C2CCC2)CC1 | x | 0 | 2 | 13 | 0
O=C1C=CC(=O)N1Cc1ccccn1 | -4 | 0 | 21* | -8 | -2
CCOC(=O)C1CCCN(C(=O)/C=C/c2cc(OC)c(OC)c(OC)c2)C1 (stereo not given) | x | 44* | 1 | -3 | x
COc1cccc(NC(=O)Nc2ccc(C)c(Cl)c2)c1 | 6 | 0 | -4 | 0 | 10
N#C[C@@H]1[C@H](c2ccccc2-c2cccc(F)c2)[C@@H](CO)N1C(=O)C1CC1 | x | -1 | 3 | 77* | 0
COc1ccc(Nc2nc(N)nc(CSc3nccn3C)n2)cc1 | x | 44* | 1 | -2 | x
COc1ccc(N2CCN(C(=O)CN(C)S(=O)(=O)c3cc(C)ccc3OC)CC2)cc1 | 0 | x | 19* | -3 | 1

Screening data as filed in PubChem BioAssay.
